This note sets out measurements from PubChem BioAssay AID588423 (The Scripps Research Institute Molecular Screening Center, 2011).

Active and inactive are the calls of the source.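 The calls were made as follows: active = IC50 at or below 1 µM; inactive = the rest.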

This assay concerns the target Protein-arginine deiminase type-4 (Homo sapiens) (UniProt Q9UM07). In words: recombinant human PAD4 inhibitors – biochemical, BAEE substrate, citrulline absorbance, 0-15 µM range, late-stage follow-up (AID 588423). The settings on record: recombinant PAD4, BAEE citrulline colorimetric absorbance. A digest of the protocol:
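Assay system: recombinant PAD4 / Medium: pH 7.6 Tris buffer with calcium and DTT / Dosing: 7-point compound series from 0 up to 15 µM / Incubation: 15 min pre-incubation plus 15 min reaction, 37 °C / Detection: citrulline color, absorbance 540 nm / Evaluation: fitted IC50 of PAD4 inhibition / Replicates: duplicate trials at every compound concentration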

Protein-arginine deiminase type-4 (Homo sapiens), sequence (Q9UM07 whole entry, looked up): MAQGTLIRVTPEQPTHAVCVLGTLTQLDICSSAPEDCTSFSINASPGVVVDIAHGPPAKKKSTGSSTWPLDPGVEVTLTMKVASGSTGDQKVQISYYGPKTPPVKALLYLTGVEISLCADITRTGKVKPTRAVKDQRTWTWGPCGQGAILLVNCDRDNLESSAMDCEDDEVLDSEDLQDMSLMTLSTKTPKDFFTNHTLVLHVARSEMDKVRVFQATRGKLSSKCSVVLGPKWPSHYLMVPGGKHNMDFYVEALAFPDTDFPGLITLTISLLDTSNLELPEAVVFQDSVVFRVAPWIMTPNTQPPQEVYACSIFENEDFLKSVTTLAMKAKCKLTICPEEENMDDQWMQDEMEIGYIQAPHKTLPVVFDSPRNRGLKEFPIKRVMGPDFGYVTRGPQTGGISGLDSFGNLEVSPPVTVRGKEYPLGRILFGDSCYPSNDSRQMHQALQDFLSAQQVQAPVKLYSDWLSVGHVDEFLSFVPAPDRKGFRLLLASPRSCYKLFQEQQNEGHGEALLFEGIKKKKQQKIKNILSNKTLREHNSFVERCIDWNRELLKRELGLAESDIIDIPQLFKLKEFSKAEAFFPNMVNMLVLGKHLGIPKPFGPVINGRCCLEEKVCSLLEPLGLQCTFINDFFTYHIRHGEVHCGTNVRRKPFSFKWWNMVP

Take `O=C1C(O)=C(O)C(=O)c2ncccc21`: the IC50 entry is “inactive”.
